Experimental data published in paper PMC4814305 (The Biochemical journal, 2016).
pIC50, pKi: −log10 of the molar value. Where “and” joins values, the source holds several entries; their conditions need not be identical. Equal entries are not always repeated. Entries after “also recorded” stand apart in the source; their conditions may differ.

Columns and labels:
[1] = molecular target: T1, mitochondrial pyruvate carrier (MPC) (Rattus norvegicus, UniProt P38718+P63031); assay: [1-14C] pyruvate uptake into isolated rat liver mitochondria; assay type: biochemical
T1 sequence (P63031 1-109): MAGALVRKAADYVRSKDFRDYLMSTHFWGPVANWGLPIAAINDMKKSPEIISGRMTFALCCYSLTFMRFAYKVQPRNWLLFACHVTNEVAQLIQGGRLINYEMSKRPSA
T1 sequence (P38718 1-127): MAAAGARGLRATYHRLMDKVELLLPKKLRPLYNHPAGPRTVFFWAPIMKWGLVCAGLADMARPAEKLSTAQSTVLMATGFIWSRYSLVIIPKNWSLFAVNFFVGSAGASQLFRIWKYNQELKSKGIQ
Outline: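 Liver mitochondria from male Wistar rats (~275 g) were isolated by homogenisation, differential and Percoll centrifugation, then held 2 min on ice at 6 mg protein/mL with test compound. Uptake ran in pH 6.8 KCl/MOPS/EGTA buffer with 1 μM rotenone, 60 μM [1-14C]pyruvate and 3H2O at 9°C, stopped at 45 s by rapid sedimentation. Four replicates per concentration, 3 preparations; Ki fitted from % of control, mean ± S.E.M.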

[2] = system: DB-1 human melanoma cells; assay: L-lactate output and intracellular [L-lactate] of DB-1 melanoma cells; assay type: cell-based; settings: DB-1 cells, 1 h, vs DMSO
[3] = system: uncoupled pyruvate oxidation by isolated rat heart mitochondria; assay: Uncoupled pyruvate oxidation by rat heart mitochondria; assay type: biochemical
DB-1 xenografts = settings: 100 mg/kg i.p., cited from earlier work
MCT4 = molecular target: T2, MCT4 (Homo sapiens, UniProt O15427); assay: [U-14C] L-lactate uptake by Xenopus laevis oocytes expressing MCT4; assay type: cell-based; settings: cooperative inhibition fit
T2 sequence (O15427 1-465): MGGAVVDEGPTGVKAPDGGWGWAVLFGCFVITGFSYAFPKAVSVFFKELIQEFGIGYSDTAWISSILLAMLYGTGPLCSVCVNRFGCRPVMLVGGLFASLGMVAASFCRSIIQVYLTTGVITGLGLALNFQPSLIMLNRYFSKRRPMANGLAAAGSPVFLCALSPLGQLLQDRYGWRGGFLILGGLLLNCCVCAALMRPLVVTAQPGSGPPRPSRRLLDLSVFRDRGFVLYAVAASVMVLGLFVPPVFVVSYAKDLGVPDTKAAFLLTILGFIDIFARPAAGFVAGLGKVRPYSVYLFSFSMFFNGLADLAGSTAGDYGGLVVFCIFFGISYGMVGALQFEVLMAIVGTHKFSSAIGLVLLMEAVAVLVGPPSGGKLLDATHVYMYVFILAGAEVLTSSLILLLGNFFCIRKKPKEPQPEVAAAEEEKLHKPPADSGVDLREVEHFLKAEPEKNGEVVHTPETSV

MCT1 = molecular target: T3, MCT1 (Rattus norvegicus, UniProt P53987); assay: [U-14C] L-lactate uptake by Xenopus laevis oocytes expressing MCT1; assay type: cell-based; settings: cooperative inhibition fit
T3 sequence (P53987 1-494): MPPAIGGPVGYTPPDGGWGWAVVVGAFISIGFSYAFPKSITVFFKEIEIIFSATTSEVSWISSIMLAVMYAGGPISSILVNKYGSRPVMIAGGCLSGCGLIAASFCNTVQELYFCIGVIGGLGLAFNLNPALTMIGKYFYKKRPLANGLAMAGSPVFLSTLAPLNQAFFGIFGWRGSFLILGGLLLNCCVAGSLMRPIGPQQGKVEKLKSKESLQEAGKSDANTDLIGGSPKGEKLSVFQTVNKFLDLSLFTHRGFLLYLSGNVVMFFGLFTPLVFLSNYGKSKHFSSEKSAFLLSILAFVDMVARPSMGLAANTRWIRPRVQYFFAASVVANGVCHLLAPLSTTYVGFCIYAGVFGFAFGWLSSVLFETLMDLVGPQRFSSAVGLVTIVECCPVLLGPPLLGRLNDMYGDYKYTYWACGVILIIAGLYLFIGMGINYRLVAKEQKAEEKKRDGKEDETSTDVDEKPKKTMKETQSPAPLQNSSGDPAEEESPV

MCT2 = molecular target: T4, MCT2 (Rattus norvegicus, UniProt Q63344); assay: [U-14C] L-lactate uptake by Xenopus laevis oocytes expressing MCT2; assay type: cell-based; settings: cooperative inhibition fit
T4 sequence (Q63344 1-489): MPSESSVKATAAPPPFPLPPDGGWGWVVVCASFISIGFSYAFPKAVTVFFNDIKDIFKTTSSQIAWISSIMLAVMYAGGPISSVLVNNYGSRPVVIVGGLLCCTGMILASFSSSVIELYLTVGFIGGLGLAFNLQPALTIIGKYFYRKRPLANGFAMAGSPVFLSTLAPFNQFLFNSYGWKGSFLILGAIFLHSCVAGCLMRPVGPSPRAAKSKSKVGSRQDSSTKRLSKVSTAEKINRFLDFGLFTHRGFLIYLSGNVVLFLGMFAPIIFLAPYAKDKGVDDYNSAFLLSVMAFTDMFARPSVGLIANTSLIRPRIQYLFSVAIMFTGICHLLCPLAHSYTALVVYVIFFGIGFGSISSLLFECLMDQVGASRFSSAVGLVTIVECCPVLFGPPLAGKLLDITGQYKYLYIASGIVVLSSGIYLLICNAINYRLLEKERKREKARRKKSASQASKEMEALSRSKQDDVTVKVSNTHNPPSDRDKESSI
T4 sequence (O88775 34-328 partner): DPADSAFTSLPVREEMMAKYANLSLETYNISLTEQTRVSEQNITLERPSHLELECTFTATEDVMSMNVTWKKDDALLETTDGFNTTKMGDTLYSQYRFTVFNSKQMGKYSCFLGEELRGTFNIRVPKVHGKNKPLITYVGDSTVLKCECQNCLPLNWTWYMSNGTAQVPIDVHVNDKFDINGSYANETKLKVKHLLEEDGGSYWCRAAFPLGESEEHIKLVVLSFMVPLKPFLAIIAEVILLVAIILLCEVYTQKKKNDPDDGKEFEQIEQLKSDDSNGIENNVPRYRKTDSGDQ

With `N#CC(=Cc1ccc(O)cc1)C(=O)O` [CHC, α-cyano-4-hydroxycinnamate] the “inhibition of mitochondrial pyruvate carrier (pyruvate uptake)” value ([1]; rat liver mitochondria, 10 μM inhibitor) was > 90%.

For `O=C(O)c1nn(Cc2ccc(Cl)cc2Cl)c2ccccc12` [LND, Lonidamine], the “increase of intracellular [L-lactate]” value ([2]; 40 μM LND) was “two-fold”, the L-lactate output ([2]; 40 μM and 150 μM LND) was “decrease in L-lactate output” and the L-lactate output ([2]; 150 μM LND) was “decreased L-lactate output; also recorded: L-lactate output decreased”. For the same molecule, the “increase of intracellular [L-lactate]” value ([2]; 150 μM LND) was “> five-fold; also recorded: eight-fold”, the L-lactate output ([2]; 1–10 μM LND) was “increased L-lactate output” and the “intracellular [L-lactate]” value ([2]; 1–10 μM LND) was “without a detectable increase”. The “effect on uncoupled pyruvate oxidation” value ([3]; 30°C, 2 μM LND) was “without effect”, the “inhibition of uncoupled pyruvate oxidation” value ([3]; 30°C, 3 μM LND) was ~ 15% and the “inhibition of uncoupled pyruvate oxidation” value ([3]; 30°C, 10 μM LND) was ~70%. For the same molecule, the pIC50 ([3]; read-out: IC50 for inhibition of uncoupled pyruvate oxidation, 30°C, pyruvate + malate, FCCP) was ~5.15 and ~5.12, the “tumour pHi after LND treatment” value (DB-1 xenografts; DB-1 xenografts in mice, within about 40 min, from 6.9 ± 0.1) was 6.3 ± 0.1 and the “decrease in the tumour NTP/Pi ratio” value (DB-1 xenografts; DB-1 xenografts in mice, within about 3 hr) was 66.8 ± 5.7%. For the same molecule, the “decrease in extracellular pH of the tumour” value (DB-1 xenografts; DB-1 xenografts in mice) was ~ 0.2 pH units, the “rise in tumour [L-lactate]” value (DB-1 xenografts; DB-1 xenografts in mice) was “three-fold” and the “change in pHi of liver” value (DB-1 xenografts; mice, 20 min post-injection) was “only a slight transient change”. The “change in NTP/Pi of the liver” value (DB-1 xenografts; mice, 40 min post-injection) was “only a transient small decrease”, the “change in NTP/Pi ratio of muscle and brain” value (DB-1 xenografts; mice) was “no change” and the “change in pHi of normal muscle or brain” value (DB-1 xenografts; mice) was “No significant change”. The pKi [1] was 5.60, the “Hill coefficient of inhibition of MCT4” value (MCT4) was 1.65–1.85 and 1.84 ± 0.19 and the “Hill coefficient of inhibition of MCT1” value (MCT1) was 1.65–1.85 and 1.65 ± 0.23. The “Hill coefficient of inhibition of MCT2” value (MCT2) was 1.86 ± 0.34.
